Among the data in ChEMBL document CHEMBL1138866, “Antitubercular nucleosides that inhibit siderophore biosynthesis: SAR of the glycosyl domain” (J Med Chem, 2006) are Ki and MIC99 values, retold here.

In general, MIC99 refers to the lowest concentration that inhibits either 99% of growth or 99% of the strains tested, depending on the study.

For experiment [1], the target named is T1, Salicyl-AMP ligase / salicyl-S-ArCP synthetase (Mycobacterium tuberculosis, UniProt P71716).
T1 sequence (P71716 whole entry): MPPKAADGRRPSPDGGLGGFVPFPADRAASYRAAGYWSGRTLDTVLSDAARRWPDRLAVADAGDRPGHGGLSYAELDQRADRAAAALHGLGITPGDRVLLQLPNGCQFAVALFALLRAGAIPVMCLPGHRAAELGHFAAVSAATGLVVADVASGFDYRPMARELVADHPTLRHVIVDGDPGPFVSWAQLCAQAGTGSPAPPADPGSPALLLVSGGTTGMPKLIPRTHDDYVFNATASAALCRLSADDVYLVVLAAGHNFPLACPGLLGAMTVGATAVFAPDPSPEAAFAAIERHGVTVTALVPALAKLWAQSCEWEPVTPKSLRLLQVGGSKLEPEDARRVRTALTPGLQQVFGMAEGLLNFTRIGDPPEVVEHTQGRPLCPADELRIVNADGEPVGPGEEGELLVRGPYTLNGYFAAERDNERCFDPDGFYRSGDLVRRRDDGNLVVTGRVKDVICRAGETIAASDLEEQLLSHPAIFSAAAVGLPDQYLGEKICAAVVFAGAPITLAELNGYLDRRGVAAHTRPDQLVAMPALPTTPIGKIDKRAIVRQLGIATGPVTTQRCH
In words: Inhibition of Mycobacterium tuberculosis MbtA by [32P]PPi-ATP exchange assay. To be noted: read-out: Ki app. The method in brief:
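Native MbtA (His6-SUMO tag removed), 7 nM, with 250 μM salicylic acid, 10 mM ATP and 1 mM PPi in 75 mM Tris-HCl pH 7.5, 10 mM MgCl2, 2 mM DTT. Inhibitor in DMSO preincubated 10 min at 23 °C, then [32P]PPi added and run 20 min at 37 °C. Charcoal-bound γ-[32P]ATP counted; duplicate data fit to Morrison equation ([E] 7.0 nM) for KIapp.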

Experiment [2] concerns Yersinia pseudotuberculosis. In words: Inhibitory activity against Yersinia pseudotuberculosis ATCC 6902. Type of experiment: functional. Summed up:
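Broth microdilution in triplicate in desferrated BHI (Chelex-treated plus 200 μM 2,2′-dipyridyl), with or without 150 μM FeCl3 for iron-rich conditions. Initial density 10^3–10^4 cells/well, compounds up to 100 μM, 1% DMSO control. Grown 24 h at 37 °C with shaking; OD600 read; MIC99.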

Experiment [3] relates to Mycobacterium tuberculosis. In words: Antitubercular activity against Mycobacterium tuberculosis H37Rv. In kind it is functional. The method in brief:
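Broth microdilution in iron-deficient GAST, in quadruplicate, with drugs from DMSO stocks and DMSO-treated control wells. Initial density 10^4–10^5 cells/assay, 37 °C, OD620 read at 10 and 14 days. MIC99 is the concentration giving complete growth inhibition.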

≈ marks a conversion by molar mass, not a printed value.

Turning to `Nc1ncnc2ncn([C@@H]3C[C@H](COS(=O)(=O)NC(=O)c4ccccc4O)[C@@H](O)[C@H]3O)c12`, in experiment [1], the Ki was 2.3 nM. Further, the MIC99 in experiment [2] is more than 100 µM; in experiment [3], 1.56 µM (≈ 0.725 µg/mL).

Take `Nc1ncnc2ncn([C@@H]3O[C@H](CNS(=O)(=O)NC(=O)c4ccccc4O)[C@@H](O)[C@H]3O)c12`: the Ki in experiment [1] is 3.7 nM. Moreover, in experiment [3], the MIC99 stood at 0.19 µM (≈ 0.0884 µg/mL).

As for `Nc1ncnc2ncn([C@@H]3O[C@H](COS(=O)(=O)NC(=O)c4ccccc4O)[C@@H](O)[C@H]3O)c12`, the results for the MIC99 in experiment [2] and in experiment [3] were 20 µM (≈ 9.33 µg/mL) and 0.29 µM (≈ 0.135 µg/mL), respectively.

Regarding `Nc1ncnc2ncn(COCCOS(=O)(=O)NC(=O)c3ccccc3O)c12`, in experiment [1], the Ki stood at 16700 nM. Also, the MIC99 in experiment [2] is more than 100 µM; in experiment [3], more than 200 µM.

As for `Nc1ncnc2ncn([C@H]3C=C[C@@H](COS(=O)(=O)NC(=O)c4ccccc4O)C3)c12`, the Ki in experiment [1] stood at 830 nM. The MIC99 in experiment [2] was more than 100 µM; in experiment [3], more than 200 µM.

In the case of `Nc1ncnc2ncn([C@H]3CC[C@@H](COS(=O)(=O)NC(=O)c4ccccc4O)C3)c12`, the Ki in experiment [1] worked out at 61 nM. The MIC99 in experiment [3] is more than 200 µM.

Take `Nc1ncnc2ncn([C@@H]3O[C@H](COS(=O)(=O)NC(=O)c4ccccc4O)C[C@H]3O)c12`: in experiment [1], the Ki was 3.2 nM. The MIC99 in experiment [2] was determined as 80 µM (≈ 36 µg/mL); in experiment [3], 1.56 µM (≈ 0.703 µg/mL).

Consider `Nc1ncnc2ncn([C@H]3C[C@H](O)[C@@H](COS(=O)(=O)NC(=O)c4ccccc4O)O3)c12`, for which the Ki in experiment [1] came to 3.5 nM.

In experiment [3], `NNC(=O)c1ccncc1` [ISONIAZID] showed an MIC99 of 0.18 µM (≈ 0.0247 µg/mL).
